Reference: ChEMBL document CHEMBL1156215, “Homoisoflavonoid derivatives from the roots of Ophiopogon japonicus and their in vitro anti-inflammation activity” (Bioorg Med Chem Lett, 2010)

Legend:
BEAS-2B [1] = assay: Antiinflammatory activity in human BEAS2B cells assessed as inhibition of IL4-induced eotaxin production after 48 hrs by ELISA treated 2 hrs before IL4 challenge; assay type: functional, cell-based
Procedure, shortened: (§1)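 BEAS-2B cells in RPMI-1640 with 10% FBS at 37 °C, 5% CO2, plated at 5 × 10^5/mL, switched to serum-free RPMI at 80% confluence. Pretreated 2 h with compound (1.0–25.0 μM), then IL-4 (20 ng/mL) alone. Supernatant eotaxin measured by sandwich ELISA after 48 h. Values are the mean of three experiments.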

[2] = Antiinflammatory activity in human BEAS2B cells assessed as inhibition of IL4-induced eotaxin production at 25 uM after 48 hrs by ELISA treated 2 hrs before IL4 challenge; assay type: functional, BEAS-2B; procedure, shortened: as §1
[3] = Cytotoxicity against human BEAS2B cells at 25 uM after 48 hrs by MTT assay in the presence of IL4; assay type: cell-based; conditions: beas-2b
Procedure, shortened: (§2)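 BEAS-2B viability by MTT after 48 h exposure to compound, with or without IL-4.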

[4] = Cytotoxicity against human BEAS2B cells at 25 uM after 48 hrs by MTT assay; assay type: cell-based; conditions: beas-2b; procedure, shortened: as §2
BEAS-2B [5] = assay: Antiinflammatory activity in human BEAS2B cells assessed as inhibition of IL4 and TNF-alpha-induced eotaxin production after 48 hrs by ELISA treated 2 hrs before IL4 challenge; assay type: functional, cell-based
[6] = Antiinflammatory activity in human BEAS2B cells assessed as reduction in IL4 and TNF-alpha-induced eotaxin production at 25 uM after 48 hrs by ELISA treated 2 hrs before IL4 challenge (RVb=456.2 pg/ml)

| Compound | Activity (BEAS-2B [1]) | Activity [2] [pg/mL] | Activity [3] | Activity [4] | Activity (BEAS-2B [5]) | Activity [6] [pg/mL] |
| --- | --- | --- | --- | --- | --- | --- |
| COc1ccc(C[C@@H]2COc3c(OC)c(O)c(C)c(O)c3C2=O)c(O)c1O [OPHIOPOGONANONE G] | Dose-dependent effect | 30.8 | Non-toxic | Non-toxic | – | – |
| Cc1c(O)c2c(c(C=O)c1O[C@@H]1O[C@H](CO)[C@@H](O)[C@H](O)[C@H]1O)OC[C@@H](Cc1ccc3c(c1)OCO3)C2=O [OPHIOPOGOSIDE A] | Dose-dependent effect | 28.5 | Non-toxic | Non-toxic | Dose-dependent effect | – |
| COc1c(C)c(O[C@@H]2O[C@H](CO)[C@@H](O)[C@H](O)[C@H]2O)c(C=O)c2c1C(=O)[C@H](Cc1ccc3c(c1)OCO3)CO2 [OPHIOPOGOSIDE B] | Dose-dependent effect | 25.5 | Non-toxic | Non-toxic | – | – |
| COc1ccc2ccc(=O)oc2c1CC=C(C)C [OSTHOLE] | – | – | – | – | – | 80.5 |
